Source: ChEMBL document CHEMBL1126143, “Synthesis and antitumor activity of tropolone derivatives. 7. Bistropolones containing connecting methylene chains” (J Med Chem, 1992)
Calls of active or inactive are those of the source. No cut-off for these calls is given here.

Legend:
P388 [1] = test: Compound was tested in vivo for the antitumor activity against P388 in mice after intraperitoneal administration of 3.1 mg/kg dose; T/C= treated/control; format: functional, Mus musculus
[2] = Inhibit growth of KB cells by 50%; format: functional, cell-based; conditions: Homo sapiens
P388 [3] = test: Compound was tested in vivo for the antitumor activity against P388 leukemia cells in mice after intraperitoneal administration of 12.5 mg/kg dose; T/C= treated/control
P388 [4] = test: Compound was tested in vivo for the antitumor activity against P388 in mice after intraperitoneal administration of 6.3 mg/kg dose; T/C= treated/control; format: functional, Mus musculus
FM3A [5] = test: Ability to induce dNTP pool imbalance at 41 uM dose was tested; significant imbalance in the intracellular dNTP pool in FM3A cells; format: functional, cell-based; conditions: Mus musculus
FM3A [6] = test: Inhibit growth of FM3A cells by 50%; format: functional, cell-based; conditions: Mus musculus
Procedure, shortened: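 FM3A cells were grown in ES medium with 2% heat-inactivated FBS at 37 °C under 5% CO2, seeded at about 5 × 10^4 cells/mL, and exposed to a range of drug concentrations. Cells were counted electronically after 48 h. IC50 is the concentration that reduces growth rate by 50% of control.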

P388 [7] = test: Compound was tested in vivo for the antitumor activity against P388 leukemia cells in mice after intraperitoneal administration of 5 mg/kg dose; T/C= treated/control; format: functional, Mus musculus
FM3A [8] = test: Ability to induce dNTP pool imbalance at 9.0 uM dose was tested; significant imbalance in the intracellular dNTP pool in FM3A cells; conditions: Mus musculus
P388 [9] = test: Compound was tested in vivo for the antitumor activity against P388 in mice after intraperitoneal administration of 0.6 mg/kg dose; T/C= treated/control; format: functional, Mus musculus
P388 [10] = test: Compound was tested in vivo for the antitumor activity against P388 in mice after intraperitoneal administration of 2.5 mg/kg dose; T/C= treated/control; format: functional, Mus musculus
P388 [11] = test: Tested in vivo for the antitumor activity against P388 leukemia cells in mice after intraperitoneal administration of 400 mg/kg dose; T/C= treated/control; format: functional
P388 [12] = test: Tested in vivo for the antitumor activity against P388 in mice after intraperitoneal administration of 100 mg/kg dose; T/C= treated/control; format: functional, Mus musculus
P388 [13] = test: Tested in vivo for the antitumor activity against P388 in mice after intraperitoneal administration of 200 mg/kg dose; T/C= treated/control; format: functional, Mus musculus
P388 [14] = test: Compound was tested in vivo for the antitumor activity against P388 in mice after intraperitoneal administration of 50 mg/kg dose; T/C= treated/control; format: functional, Mus musculus
P388 [15] = test: Compound was tested in vivo for the antitumor activity against P388 in mice after intraperitoneal administration of 25 mg/kg dose; T/C= treated/control; format: functional, Mus musculus
FM3A [16] = test: Ability to induce dNTP pool imbalance at 7.3 uM dose was tested; significant imbalance in the intracellular dNTP pool in FM3A cells; conditions: Mus musculus
P388 [17] = conditions: Mus musculus
P388 [18] = test: Compound was tested in vivo for the antitumor activity against P388 in mice after intraperitoneal administration of 400 mg/kg dose; T/C= treated/control; format: functional, Mus musculus
P388 [19] = test: Compound was tested in vivo for the antitumor activity against P388 leukemia cells in mice after intraperitoneal administration of 25 mg/kg dose; T/C= treated/control; format: functional, Mus musculus
P388 [20] = test: Compound was tested in vivo for the antitumor activity against P388 in mice after intraperitoneal administration of 12.5 mg/kg dose; T/C= treated/control; format: functional, Mus musculus
FM3A [21] = test: Ability to induce dNTP pool imbalance at 7.9 uM dose was tested; significant imbalance in the intracellular dNTP pool in FM3A cells; conditions: Mus musculus
P388 [22] = test: Compound was tested in vivo for the antitumor activity against P388 leukemia cells in mice after intraperitoneal administration of 100 mg/kg dose; T/C= treated/control; format: functional, Mus musculus
FM3A [23] = test: Ability to induce dNTP pool imbalance at 15.0 uM dose was tested; significant imbalance in the intracellular dNTP pool in FM3A cells; conditions: Mus musculus
FM3A [24] = test: Compound''s ability to induce dNTP pool imbalance at 6.1 uM dose was tested; significant imbalance in the intracellular dNTP pool in FM3A cells; format: functional, cell-based; conditions: Mus musculus
FM3A [25] = test: Ability to induce dNTP pool imbalance at 16.4 uM dose was tested; significant imbalance in the intracellular dNTP pool in FM3A cells; conditions: Mus musculus
FM3A [26] = test: Ability to induce dNTP pool imbalance at 3.5 uM dose was tested; significant imbalance in the intracellular dNTP pool in FM3A cells; conditions: Mus musculus
P388 [27] = test: Compound was tested in vivo for the antitumor activity against P388 leukemia cells in mice after intraperitoneal administration of 40 mg/kg dose; T/C= treated/control; format: functional, Mus musculus
P388 [28] = test: Compound was tested in vivo for the antitumor activity against P388 in mice after intraperitoneal administration of 20 mg/kg dose; T/C= treated/control; format: functional, Mus musculus
P388 [29] = test: Compound was tested in vivo for the antitumor activity against P388 in mice after intraperitoneal administration of 10 mg/kg dose; T/C= treated/control; format: functional, Mus musculus

Structure (SMILES)	IC50 [2]	Imbalance (FM3A [5])	IC50 (FM3A [6])	T/C (P388 [12])	T/C (P388 [13])	T/C (P388 [11])	other results
COc1ccc(C(c2ccc3cccnc3c2O)c2ccc3cccnc3c2O)cc1	< 0.7 µM	significant imbalance in the intracellular dNTP pool in FM3A cells	0.01 µM				T/C (P388 [1]): 111%; T/C (P388 [3]): 164%; T/C (P388 [4]): 128%
COc1ccc(C(c2ccc(C(C)C)cc(=O)c2O)c2ccc(C(C)C)cc(=O)c2O)cc1	1.1 µM		0.4 µM				T/C (P388 [7]): 173%; Imbalance (FM3A [8]): significant imbalance in the intracellular dNTP pool in FM3A cells; T/C (P388 [9]): 127%; T/C (P388 [10]): 134%
CC(C)c1cccc(=O)c(O)c1 [HINOKITIOL]	3.5 µM	significant imbalance in the intracellular dNTP pool in FM3A cells	1.1 µM				T/C (P388 [11]; Mus musculus): inactive
CC(C)c1ccc(CCCCCCc2ccc(C(C)C)cc(=O)c2O)c(O)c(=O)c1	1.5 µM		0.9 µM	128%	80%	70%	T/C (P388 [14]): 137%; T/C (P388 [15]): 110%; Imbalance (FM3A [16]): significant imbalance in the intracellular dNTP pool in FM3A cells
COc1ccc(C(c2ccc(C(C)C)cc(OC)c2=O)c2ccc(C(C)C)cc(OC)c2=O)cc1	114 µM		14.1 µM				T/C (P388 [17]): inactive
CC(C)c1ccc(CCCCCCCCc2ccc(C(C)C)cc(=O)c2O)c(O)c(=O)c1	4.3 µM	significant imbalance in the intracellular dNTP pool in FM3A cells	0.9 µM	107%	110%	110%	
CC(C)c1ccc(CCCCCCCCCCCCc2ccc(C(C)C)cc(=O)c2O)c(O)c(=O)c1	27.3 µM	significant imbalance in the intracellular dNTP pool in FM3A cells	1.3 µM	106%	107%		T/C (P388 [18]): 105%
CC(C)c1ccc(Cc2ccc(C(C)C)cc(=O)c2O)c(O)c(=O)c1	< 0.9 µM		1 µM				T/C (P388 [19]): 123%; T/C (P388 [20]): 152%; T/C (P388 [4]): 137%; Imbalance (FM3A [21]): significant imbalance in the intracellular dNTP pool in FM3A cells
CC(C)C1=CC(=O)C(=O)/C(=C2/C=CC(C(C)C)=CC(O)=C2O)C=C1	9.5 µM	significant imbalance in the intracellular dNTP pool in FM3A cells	3.7 µM				T/C (P388 [22]): 143%; T/C (P388 [14]): 171%; T/C (P388 [15]): 152%
CC(C)c1ccc(CCc2ccc(C(C)C)cc(=O)c2O)c(O)c(=O)c1	8 µM		1.2 µM				Imbalance (FM3A [23]): significant imbalance in the intracellular dNTP pool in FM3A cells; T/C (P388 [22]): 165%; T/C (P388 [4]): 121%; T/C (P388 [15]): 150%
CCOC(c1ccc(OC)cc1)c1ccc(C(C)C)cc(=O)c1O (stereo not given)	1.6 µM		1.1 µM		140%	140%	Imbalance (FM3A [24]): significant imbalance in the intracellular dNTP pool in FM3A cells
CC(C)c1ccc(SCCSc2ccc(C(C)C)cc(=O)c2O)c(O)c(=O)c1	1.6 µM		4.8 µM	151%	171%	80%	Imbalance (FM3A [25]): significant imbalance in the intracellular dNTP pool in FM3A cells
CC(C)c1ccc(SCCCSc2ccc(C(C)C)cc(=O)c2O)c(O)c(=O)c1	1.6 µM			93%	131%	169%	
CC(C)c1ccc(COCc2ccc(C(C)C)cc(=O)c2O)c(O)c(=O)c1	6.2 µM		0.08 µM				Imbalance (FM3A [26]): significant imbalance in the intracellular dNTP pool in FM3A cells; T/C (P388 [27]): 156%; T/C (P388 [28]): 186%; T/C (P388 [29]): 164%
COc1ccc(C(c2oc(CO)cc(=O)c2O)c2oc(CO)cc(=O)c2O)cc1	> 249 µM		> 249 µM				T/C (P388 [17]): inactive
Oc1cccc2cccnc12 [OXYQUINOLINE]	< 2.1 µM	significant imbalance in the intracellular dNTP pool in FM3A cells	2.1 µM	92%			
